Bioassay records deposited in PubChem by several laboratories.
Compounds with a hit are over-represented: about 1.6% of the library has one in this group of screens.
proCasp7 act = counter-screen: procaspase-7 (human) activation. P55210. recombinant procaspase-7, Ac-DEVD-pNA absorbance 405 nm; D23A/D198A/D206A triple mutant, cannot self-cleave; scale: DMSO 0, 5 µM enzyme 100. activation, % at 8.5 µM. actives 0.093% (n = 330,000). AID 463210;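 active = percent activation above the screen-wide mean plus 3 SD, cut at about 25% in these data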
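Material: Procaspase-7 triple mutant (PC-7 D3A) | Quantity: 2 µM procaspase-7 mutant as dispensed | Reagent: DEVD-pNA substrate | Times: 1 h preincubation, 2 h reaction | Technique: 405 nm absorbance of p-nitroaniline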
Neddyl block = cullin neddylation inhibition | calls only at 25 µM | AID 651699 | actives 0.58% (n = 360,000) | TR-FRET cullin neddylation, biochemical; in the data active = inhibition above about 36%
procasp3 activ = activators of human procaspase-3; P42574; recombinant procaspase-3 D3A, Ac-DEVD-pNA absorbance 405 nm; activation, % at 8.5 µM; AID 463141; actives 0.11% (n = 330,000);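 active = activation above the mean of all tested compounds plus 3 SD, cut at about 21% in these data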;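 also: 0% = DMSO alone and 100% = DMSO wells spiked with extra 5 µM PC-3 D3A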
Target sequence (P42574 whole entry D9A/D28A/D175A): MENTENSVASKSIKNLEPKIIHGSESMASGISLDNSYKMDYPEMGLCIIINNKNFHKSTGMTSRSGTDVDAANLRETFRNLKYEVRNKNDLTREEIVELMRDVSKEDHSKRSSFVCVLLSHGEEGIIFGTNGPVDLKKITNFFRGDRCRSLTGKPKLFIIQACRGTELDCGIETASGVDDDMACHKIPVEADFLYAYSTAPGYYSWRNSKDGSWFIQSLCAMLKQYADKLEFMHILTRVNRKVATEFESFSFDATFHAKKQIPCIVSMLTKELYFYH
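Test system: Procaspase-3 D3A mutant, all three cleavage aspartates alanine | Dosing: Single dose, 8.5 µM nominal compound, 0.8% DMSO | Schedule: 1 h preincubation, 2 h reaction | Technique: 405 nm absorbance of p-nitroaniline, reads at 0 and 120 min | Repeats: One well per compound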
KLK7 zymogen act = activates the human kallikrein-7 zymogen. purified proKLK7, EDANS-DABCYL substrate fluorescence; 100% is mature enzyme control, 0% vehicle. AID 652039. activation, % at 7 µM. actives 0.9% (n = 370,000);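 active = activation above the mean of all tested compounds plus 3 SD, computed per campaign excluding outliers beyond control limits, cut at about 13% in these data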
Target sequence (P49862 whole entry, looked up): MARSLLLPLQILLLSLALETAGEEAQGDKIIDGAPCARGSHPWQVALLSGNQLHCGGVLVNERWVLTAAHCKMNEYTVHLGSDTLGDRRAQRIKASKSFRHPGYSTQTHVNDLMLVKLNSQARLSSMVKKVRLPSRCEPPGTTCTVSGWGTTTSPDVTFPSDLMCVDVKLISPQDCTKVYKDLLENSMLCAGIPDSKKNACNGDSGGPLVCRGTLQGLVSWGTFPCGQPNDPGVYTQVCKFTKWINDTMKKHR
proCasp7 act trip = counter-screen for procaspase-3 activators: activators of human procaspase-7; shares compounds with procasp3 activ; recombinant procaspase-7, Ac-DEVD-pNA absorbance; asp23/198/206-to-Ala mutant, cannot self-cleave; activation, % at 8.5 µM; 210 tested, under 10 active;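 active = mean activation above a set limit taken from an earlier procaspase-7 screen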;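 also: 0% = DMSO wells and 100% = DMSO plus 5 µM procaspase-7 enzyme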
proCasp3 confirm = confirmation of human procaspase-3 activators | shares compounds with procasp3 activ | activation, % at 8.5 µM | actives 10% (n = 210) | recombinant PC-3 D3A, Ac-DEVD-pNA absorbance 405 nm; 100% is higher-enzyme control;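 active = mean activation above a set limit carried over from the earlier primary screen, cut at about 22% in these data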
PC3 dual counter = counter-screen: procaspase-3 (human) activation; AID 493114; shares compounds with proCasp7 act; recombinant PC-3 D3A, Ac-DEVD-pNA absorbance 405 nm; aspartates 9, 28, 175 changed to alanine; 100% = enzyme control; activation, % at 8.5 µM; 290 tested, under 10 active;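 active = mean percent activation across triplicates above a set limit taken from the earlier primary procaspase-3 screen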;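 also: 0% = DMSO wells and 100% = DMSO wells with 5 µM added PC-3 D3A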
Procasp7 act = activates human procaspase-7, confirming dual procaspase activators; activation, % at 8.5 µM; 290 tested, under 10 active; shares compounds with proCasp7 act; recombinant procaspase-7, Ac-DEVD-pNA absorbance 405 nm; D23A/D198A/D206A mutant that cannot self-cleave;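 active = mean activation above a set limit carried over from the earlier primary screen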;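 also: 0% = DMSO only and 100% = DMSO with added 5 µM PC-7 enzyme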
Neddyl conf = cullin neddylation inhibition, confirmation. shares compounds with Neddyl block. TR-FRET cullin neddylation biochemical assay. calls only at 25 µM. actives 13% (n = 1,800); in the data active = inhibition above about 40%;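 also: neddylation substrate is the cullin 1 ring ligase complex with SKP2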
proKLK7 act conf = proKLK7 activation, confirmation; shares compounds with KLK7 zymogen act; purified proKLK7, EDANS-DABCYL substrate fluorescence; scaled: vehicle 0, mature enzyme 100; activation, % at 7 µM; actives 68% (n = 3,200); AID 686949;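 active = activation, as change over the incubation, above the mean of all tested compounds plus 3 SD, cut at about 13% in these data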
EDANS-DABCYL int = fluorescence interference counter-screen for KLK7 activators | shares compounds with KLK7 zymogen act | EDANS-DABCYL substrate fluorescence interference, no enzyme, 4 h; solvent 0%, active enzyme control 100% | activation, % at 7 µM | actives 80% (n = 3,200);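 active = activation above the all-compound mean plus 3 SD, ignoring values outside control-based bounds, cut at about 4.8% in these data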;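 also: value is the 4 h activation minus the activation read at time zero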
An asterisk follows results filed as active; i = inactive; . = no result shown; + = active, no number.

SMILES | proCasp7 act | Neddyl block | procasp3 activ | KLK7 zymogen act | proCasp7 act trip | proCasp3 confirm | others
COc1cccc(CC(=O)Nc2ccc(S(=O)(=O)Nc3nc(C)cc(C)n3)cc2)c1 | 10.9 | i | 1.2 | -0.5 | . | .
N#CC1=C(N)C(C#N)(C#N)[C@H](c2cccnc2)[C@H]2CN(C(=O)OCc3ccccc3)CC=C12 | -20.9 | i | -10.2 | 7.9 | . | .
CC1CCN(CCCNC(=O)COc2cc(=O)n(C)c3ccccc23)CC1 | 3.8 | i | 38.1* | -0.3 | 1.3 | 4.8
CCOC1=C2CN(S(=O)(=O)c3ccc(C)cc3)[C@H](c3ccccc3)C[C@@H]2N(S(=O)(=O)c2ccc(C)cc2)[C@H](c2cccs2)C1 | . | i | . | -0.9 | . | .
CCCc1[nH]nc2c1C(c1cccc(OC(=O)c3ccco3)c1)C(C#N)=C(N)O2 (stereo not given) | 9.2 | i | 21.3* | -0.6 | 0.1 | 3.7
Cc1cc(Nc2ccccc2)c2c([N+](=O)[O-])ccc(C)c2n1 | 0.2 | i | 2.5 | 0.3 | . | .
COc1ccc(Cc2nnc(SCC(=O)N3CCCCC3)o2)cc1 | -14.7 | i | -9.4 | -0.6 | . | .
Brc1cccc(C=Nc2cccc3ncccc23)c1 | 4.3 | i | -9.8 | -0.1 | . | .
COc1ccc(CNS(=O)(=O)/C=C/c2ccc(OC)cc2CNC(=O)OC(C)(C)C)cc1 | . | . | . | -0.3 | . | .
Cc1ccc(-c2cc(C(=O)NN=Cc3sccc3C)[nH]n2)cc1C | . | . | . | -0.8 | . | .
CCN(Cc1ccccc1)c1ccc(/C=N/NC(=S)NC(C)C)cc1 | 30.4* | . | 23.4* | -3.2 | . | . | PC3 dual counter=-0.3;Procasp7 act=2.1
Cc1c(CCC(=O)NC2CC2)c(=O)oc2cc(O)ccc12 | 16.6 | i | 22.9* | 85.5* | -20.7 | -12.6 | proKLK7 act conf=62.3*;EDANS-DABCYL int=73.3*
CC1(C)CC(=O)C2=C(C1)c1c(ccc3ccccc13)NC2c1ccc(Br)o1 (stereo not given) | 16.0 | + | 29.4* | -5.2 | 31.0* | 3.6 | Neddyl conf=i
Cc1ccc2nc(CSc3nc(C)cc(C)c3C#N)[nH]c2c1 | 7.3 | + | 69.0* | -38.8 | -20.1 | -10.9
COc1ccc(-c2c(C(F)(F)F)oc3c(CN4CCN(C)CC4)c(O)ccc3c2=O)cc1 | -4.0 | i | -5.0 | 9.8 | . | .
CNC(=O)c1c(NC(=O)c2cccc(C)c2)sc2c1CCC2 | -226.4 | + | 28.9* | -181.7 | -3.0 | -1.8
Cc1c(CC(=O)NCC(=O)N[C@H](Cc2ccccc2)C(=O)O)c(=O)oc2cc(O)ccc12 | 19.4 | . | 25.2* | 72.2* | -20.6 | -12.9 | proKLK7 act conf=63.7*;EDANS-DABCYL int=72.9*
CCOC(=O)c1c(-c2ccccc2)csc1NC(=O)c1cc2ccccc2oc1=O | -6.6 | i | -3.3 | 0.5 | . | .
CCCc1cc(=O)oc2cc(OC(=O)CN3C(=O)NC4(CCCC4)C3=O)ccc12 | 14.6 | . | 25.6* | 61.8* | -21.7 | -13.1 | proKLK7 act conf=223.9*;EDANS-DABCYL int=192.8*
